{
  "source": "ChEMBL document CHEMBL1145913",
  "about": "“Synthesis and evaluation of imidazole acetic acid inhibitors of activated thrombin-activatable fibrinolysis inhibitor as novel antithrombotics” (J Med Chem, 2003)",
  "key": {"[1]": {"assay": "Concentration of compound that gives 50% of the maximum acceleration of lysis was determined by clot lysis assay using human plasma", "assay_type": "functional"}, "[2]": {"assay": "In vitro inhibition of purified Carboxypeptidase N (CPN) by spectrophotometric assay"}, "[3]": {"biological_target": "Carboxypeptidase B2 (Homo sapiens) (UniProt Q96IY4)", "assay": "In vitro inhibition of activated thrombin-activatable fibrinolysis inhibitor (TAFIa) was determined by ECL enzyme assay"}, "[4]": {"assay": "In vitro inhibition of thrombin-activatable fibrinolysis was determined against TAFIa enzyme by ECL assay"}, "[5]": {"assay": "Tested in vivo for time-to-occlusion in jugular vein of african green monkey when administered at a dose of 0.3 mg/kg iv bolus + 0.1 mg/(kg.min) continuous infusion", "assay_type": "functional, Cercopithecidae", "method_in_brief": "(§1)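 African green monkey jugular vein model. Time-to-occlusion is recorded during iv bolus plus continuous infusion for 300 min; vehicle-treated animals are included.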"}, "[6]": {"assay": "Tested in vivo for bleeding time in african green monkey when administered along with saline", "assay_type": "functional, Cercopithecidae", "method_in_brief": "(§2)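 African green monkeys receive an iv bolus and then continuous infusion for 300 min, or vehicle. Template bleeding time is measured.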"}, "[7]": {"assay": "Tested in vivo for bleeding time in african green monkey when administered at a dose of 0.03 mg/kg iv bolus + 0.01 mg/(kg.min) continuous infusion", "assay_type": "functional, Cercopithecidae", "method_in_brief": "as §2"}, "[8]": {"assay": "Bioavailability in dog", "assay_type": "ADME, organism-based, Canis lupus familiaris", "settings": "in vivo"}, "[9]": {"assay": "Bioavailability in rat", "assay_type": "ADME, organism-based", "settings": "in vivo"}, "[10]": {"assay": "Bioavailability in rhesus", "assay_type": "ADME, organism-based, Macaca mulatta", "settings": "rhesus monkey, in vivo"}, "[11]": {"assay": "Volume of distribution in dog", "assay_type": "ADME, organism-based, Canis lupus familiaris", "settings": "in vivo, read-out: Vdss"}, "[12]": {"assay": "Volume of distribution in rat", "assay_type": "ADME, organism-based", "settings": "in vivo, read-out: Vdss"}, "[13]": {"assay": "Volume of distribution in rhesus", "assay_type": "ADME, organism-based, Macaca mulatta", "settings": "rhesus monkey, in vivo; read-out: Vdss"}, "[14]": {"assay": "Tested in vivo for bleeding time in african green monkey when administered at a dose of 0.05 mg/kg iv bolus + 0.02 mg/(kg.min) continuous infusion", "assay_type": "functional, Cercopithecidae", "method_in_brief": "as §2"}, "[15]": {"assay": "Tested in vivo for bleeding time in african green monkey when administered at a dose of 0.1 mg/kg iv bolus + 0.03 mg/(kg.min) continuous infusion", "assay_type": "functional, Cercopithecidae", "method_in_brief": "as §2"}, "[16]": {"assay": "Tested in vivo for time-to-occlusion in carotid artery of african green monkey when administered along with saline", "assay_type": "functional, Cercopithecidae"}, "[17]": {"assay": "Tested in vivo for time-to-occlusion in carotid artery of african green monkey when administered at a dose of 0.05 mg/kg iv bolus + 0.02 mg/(kg.min) continuous infusion", "assay_type": "functional, Cercopithecidae"}, "[18]": {"assay": "Tested in vivo for time-to-occlusion in carotid artery of african green monkey when administered at a dose of 0.1 mg/kg iv bolus + 0.03 mg/(kg.min) continuous infusion", "assay_type": "functional, Cercopithecidae"}, "[19]": {"assay": "Tested in vivo for time-to-occlusion in carotid artery of african green monkey when administered at a dose of 0.3 mg/kg iv bolus + 0.1 mg/(kg.min) continuous infusion", "assay_type": "functional, Cercopithecidae"}, "[20]": {"assay": "Tested in vivo for time-to-occlusion in jugular vein of african green monkey when administered along with saline", "assay_type": "functional, Cercopithecidae", "method_in_brief": "as §1"}, "[21]": {"assay": "Tested in vivo for time-to-occlusion in jugular vein of african green monkey when administered at a dose of 0.03 mg/kg iv bolus + 0.01 mg/(kg.min) continuous infusion", "assay_type": "functional, Cercopithecidae", "method_in_brief": "as §1"}, "[22]": {"assay": "Tested in vivo for time-to-occlusion in jugular vein of african green monkey when administered at a dose of 0.05 mg/kg iv bolus + 0.02 mg/(kg.min) continuous infusion", "assay_type": "functional, Cercopithecidae", "method_in_brief": "as §1"}, "[23]": {"assay": "Tested in vivo for time-to-occlusion in jugular vein of african green monkey when administered at a dose of 0.1 mg/kg iv bolus + 0.03 mg/(kg.min) continuous infusion", "assay_type": "functional, Cercopithecidae", "method_in_brief": "as §1"}, "[24]": {"assay": "Half life in dog", "assay_type": "ADME, organism-based, Canis lupus familiaris", "settings": "in vivo"}, "[25]": {"assay": "Half life in rat", "assay_type": "ADME, organism-based", "settings": "in vivo"}, "[26]": {"assay": "Half life in rhesus", "assay_type": "ADME, organism-based, Macaca mulatta", "settings": "rhesus monkey, in vivo"}, "[27]": {"assay": "Clearance in dog", "assay_type": "ADME, organism-based, Canis lupus familiaris", "settings": "in vivo"}, "[28]": {"assay": "Clearance in rat", "assay_type": "ADME, organism-based", "settings": "in vivo"}, "[29]": {"assay": "Clearance in rhesus", "assay_type": "ADME, organism-based, Macaca mulatta", "settings": "rhesus monkey, in vivo"}, "[30]": {"assay": "Tested in vivo for bleeding time in african green monkey when administered at a dose of 0.3 mg/kg iv bolus + 0.1 mg/(kg.min) continuous infusion", "assay_type": "functional, Cercopithecidae", "method_in_brief": "as §2"}, "[31]": {"assay": "Tested in vivo for time-to-occlusion in carotid artery of african green monkey when administered at a dose of 0.03 mg/kg iv bolus + 0.01 mg/(kg.min) continuous infusion", "assay_type": "functional, Cercopithecidae"}},
  "data": [
    {"smiles": "CCCCn1cnc(C(Cc2ccc(N)nc2)C(=O)O)c1", "note": "(centres undefined)", "values": [
      {"measurement": "CLT50", "setting": "[1]", "value": 0.15, "unit": "µM"},
      {"measurement": "IC50", "setting": "[2]", "value": "> 50", "unit": "µM"}
    ]},
    {"smiles": "O=C(O)CC(Cc1ccccc1)C(=O)O", "note": "(centres undefined)", "values": [
      {"measurement": "CLT50", "setting": "[1]", "value": ">50", "unit": "µM"}
    ]},
    {"smiles": "O=C(O)C(Cc1ccccc1)c1c[nH]cn1", "note": "(centres undefined)", "values": [
      {"measurement": "CLT50", "setting": "[1]", "value": ">50", "unit": "µM"},
      {"measurement": "IC50", "setting": "[2]", "value": "> 50", "unit": "µM"},
      {"measurement": "IC50", "setting": "[3]", "value": "> 100000", "unit": "nM"}
    ]},
    {"smiles": "Cn1cnc(C(Cc2ccc(N)nc2)C(=O)O)c1", "note": "(centres undefined)", "values": [
      {"measurement": "CLT50", "setting": "[1]", "value": 0.42, "unit": "µM"},
      {"measurement": "IC50", "setting": "[2]", "value": "> 50", "unit": "µM"}
    ]},
    {"smiles": "CC(C)n1cnc(C(Cc2ccc(N)nc2)C(=O)O)c1", "note": "(centres undefined)", "values": [
      {"measurement": "CLT50", "setting": "[1]", "value": 1.06, "unit": "µM"},
      {"measurement": "IC50", "setting": "[2]", "value": "> 50", "unit": "µM"}
    ]},
    {"smiles": "CCn1cnc(C(Cc2ccc(N)nc2)C(=O)O)c1", "note": "(centres undefined)", "values": [
      {"measurement": "CLT50", "setting": "[1]", "value": 0.65, "unit": "µM"},
      {"measurement": "IC50", "setting": "[2]", "value": "> 50", "unit": "µM"}
    ]},
    {"smiles": "Nc1ccc(CC(C(=O)O)c2cn(Cc3ccccc3)cn2)cn1", "note": "(centres undefined)", "values": [
      {"measurement": "CLT50", "setting": "[1]", "value": 0.74, "unit": "µM"},
      {"measurement": "IC50", "setting": "[2]", "value": "> 50", "unit": "µM"},
      {"measurement": "IC50", "setting": "[3]", "value": 28, "unit": "nM"}
    ]},
    {"smiles": "Nc1ccc(CC(C(=O)O)c2c[nH]cn2)cn1", "note": "(racemic)", "values": [
      {"measurement": "CLT50", "setting": "[1]", "value": 0.97, "unit": "µM"},
      {"measurement": "IC50", "setting": "[4]", "value": 80, "unit": "nM"}
    ]},
    {"smiles": "CC(C)CCn1cnc(C(Cc2ccc(N)nc2)C(=O)O)c1", "note": "(racemic)", "values": [
      {"measurement": "CLT50", "setting": "[1]", "value": 0.12, "unit": "µM"},
      {"measurement": "IC50", "setting": "[4]", "value": 5, "unit": "nM"}
    ]},
    {"smiles": "Nc1ccc(CC(C(=O)O)c2c[nH]cn2)cn1", "note": "(single isomer, unassigned; (-))", "values": [
      {"measurement": "CLT50", "setting": "[1]", "value": 0.5, "unit": "µM"},
      {"measurement": "IC50", "setting": "[4]", "value": 40, "unit": "nM"}
    ]},
    {"smiles": "Nc1ccc(CC(C(=O)O)c2c[nH]cn2)cn1", "note": "(stereo in doubt; 10b(+))", "values": [
      {"measurement": "CLT50", "setting": "[1]", "value": ">10", "unit": "µM"},
      {"measurement": "IC50", "setting": "[2]", "value": "> 50", "unit": "µM"},
      {"measurement": "IC50", "setting": "[4]", "value": 1800, "unit": "nM"}
    ]},
    {"smiles": "CC(C)CCn1cnc(C(Cc2ccc(N)nc2)C(=O)O)c1", "note": "(stereo in doubt; 10j(-))", "values": [
      {"measurement": "TTO", "setting": "[5]", "value": 216, "unit": "min"},
      {"measurement": "Bleeding time", "setting": "[6]", "value": 2, "unit": "min"},
      {"measurement": "Bleeding time", "setting": "[7]", "value": 2, "unit": "min"},
      {"measurement": "bioavailability", "setting": "[8]", "value": 38, "unit": "%"},
      {"measurement": "bioavailability", "setting": "[9]", "value": 47, "unit": "%"},
      {"measurement": "bioavailability", "setting": "[10]", "value": 12, "unit": "%"},
      {"measurement": "Vd", "setting": "[11]", "value": 0.28, "unit": "L/kg"},
      {"measurement": "Vd", "setting": "[12]", "value": 1.36, "unit": "L/kg"},
      {"measurement": "Vd", "setting": "[13]", "value": 0.26, "unit": "L/kg"},
      {"measurement": "Bleeding time", "setting": "[14]", "value": 2.2, "unit": "min"},
      {"measurement": "Bleeding time", "setting": "[15]", "value": 2.3, "unit": "min"},
      {"measurement": "TTO", "setting": "[16]", "value": 51, "unit": "min"},
      {"measurement": "TTO", "setting": "[17]", "value": 62, "unit": "min"},
      {"measurement": "TTO", "setting": "[18]", "value": 52, "unit": "min"},
      {"measurement": "TTO", "setting": "[19]", "value": 85, "unit": "min"},
      {"measurement": "TTO", "setting": "[20]", "value": 96, "unit": "min"},
      {"measurement": "TTO", "setting": "[21]", "value": 128, "unit": "min"},
      {"measurement": "TTO", "setting": "[22]", "value": 147, "unit": "min"},
      {"measurement": "TTO", "setting": "[23]", "value": 171, "unit": "min"},
      {"measurement": "half-life", "setting": "[24]", "value": 36, "unit": "min"},
      {"measurement": "half-life", "setting": "[25]", "value": 66, "unit": "min"},
      {"measurement": "half-life", "setting": "[26]", "value": 48, "unit": "min"},
      {"measurement": "clearance", "setting": "[27]", "value": 6.1, "unit": "mL/min/kg"},
      {"measurement": "clearance", "setting": "[28]", "value": 32, "unit": "mL/min/kg"},
      {"measurement": "clearance", "setting": "[29]", "value": 6.1, "unit": "mL/min/kg"},
      {"measurement": "Bleeding time", "setting": "[30]", "value": 2.9, "unit": "min"},
      {"measurement": "CLT50", "setting": "[1]", "value": 0.056, "unit": "µM"},
      {"measurement": "TTO", "setting": "[31]", "value": 61, "unit": "min"},
      {"measurement": "IC50", "setting": "[2]", "value": "> 50", "unit": "µM"},
      {"measurement": "IC50", "setting": "[4]", "value": 2, "unit": "nM"}
    ]}
  ]
}
